In PMC12779259 (Metallomics : integrated biometal science, 2019):
In brackets after ≈: the same amount, converted by molar mass.

What was measured:
S. aureus [1] = experiment: MIC determination against S. aureus in RPMI; type: cell-based, Staphylococcus aureus; details: for ^CuMIC (S. aureus): MIC in 50 μM copper supplemented medium
THP-1 monocytic cells = experiment: Toxicity testing on THP-1 monocyte cells; type: cell-based, human; details: 24 h
[2] = tested on: S. aureus strain LAC carrying pHluorin; type: cell-based, Staphylococcus aureus; details: mildly acidic medium (pH 6.2)
[3] = tested on: methicillin resistant S. aureus strains; experiment: MIC against clinically isolated MRSA strains; type: cell-based, Staphylococcus aureus; details: 5 clinically isolated MRSA strains, 50 μM Cu
S. aureus Newman = experiment: Membrane potential, DiOC2; type: cell-based, Staphylococcus aureus; details: within 30 min; 10 μM PZP-915 and/or 50 μM Cu
[4] = Determination of binding constants by UV/Vis; details: 25 uM HEPES buffer pH 7.2
[5] = tested on: preformed S. aureus biofilms; experiment: Biofilm eradication assay; type: cell-based, Staphylococcus aureus; details: preformed S. aureus Newman biofilms, 24 hours treatment
S. aureus [6] = experiment: Time to death assay and bactericidal activity; type: cell-based, Staphylococcus aureus; details: for mode of action (bactericidal vs bacteriostatic): CFU
[7] = Toxicity testing on THP-1 monocyte cells; type: cell-based, human; details: human, THP-1 monocytic cells
GAPDH = target: T1, GAPDH (Staphylococcus aureus, UniProt Q6GIL8); experiment: GAPDH activity in lysates of treated bacteria; type: cell-based; details: 30 minutes treatment; 50 µM Cu, 10 µM PZP-915, 10 µM 915+50 µM Cu
T1 sequence (Q6GIL8 1-336): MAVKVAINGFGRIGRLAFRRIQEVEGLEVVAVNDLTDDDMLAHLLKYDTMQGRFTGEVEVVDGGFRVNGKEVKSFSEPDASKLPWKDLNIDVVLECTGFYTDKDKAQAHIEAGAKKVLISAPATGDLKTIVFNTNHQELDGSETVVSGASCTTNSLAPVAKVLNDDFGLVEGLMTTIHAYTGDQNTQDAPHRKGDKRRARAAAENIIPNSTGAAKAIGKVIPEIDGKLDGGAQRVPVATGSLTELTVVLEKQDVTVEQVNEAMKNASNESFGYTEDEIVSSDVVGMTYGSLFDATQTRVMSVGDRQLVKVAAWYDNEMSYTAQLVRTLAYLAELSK
In short: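 After the 30 min treatment, bacteria washed to remove extracellular copper, then lysed. GAPDH activity measured in the lysates.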

## CNC(=S)NN=CC=NNC(=S)NC [GTSM]
S. aureus [1]
  ^CuMIC (S. aureus): 0.3 µM
THP-1 monocytic cells; IC90 in the presence of 25 μM copper
  ^CuIC90 (THP1): 0.15 µM
THP-1 monocytic cells; read-out: IC90 (THP1), 90% inhibition relative to untreated controls, no Cu
  IC90: > 10 µM

## Iron
S. aureus [1]; metal alone
  concentration up to which no toxicity to S. aureus was observed: > 3.2 mM

## Carbonyl cyanide m-chlorophenyl hydrazine [CCCP, reference compound]
[2]
  change of intracellular pH: almost instantaneous pH drop

## Cc1nn2c(=O)cc(Cc3ccccc3)[nH]c2c1-c1ccc(Cl)cc1 [PZP-915, 5‐benzyl‐3‐(4‐chlorophenyl)‐2‐methyl‐4H,7H‐pyrazolo[1,5‐a]pyrimidin‐7‐one]
[3]
  MIC against MRSA strains in comparison to S. aureus Newman: no difference
S. aureus [1]; 50 μM Cu, 500 μM BCS
  activity in medium supplemented with both Cu and BCS: about the same as in standard medium
S. aureus [1]; 50 μM Fe supplemented medium
  effect of Fe on activity: no effect
S. aureus [1]; 50 μM Zn supplemented medium
  improvement of activity by Zn in comparison to standard medium: 4 fold
S. aureus [1]; 500 μM BCS, no Cu supplementation
  impact of BCS addition to standard medium on activity: no impact
S. aureus [1]
  ^CuMIC (S. aureus): 0.6 µM
S. aureus [1]; Staphylococcus aureus, read-out: MIC (S. aureus)
  MIC: 5 µM (≈ 1.75 µg/mL)
[2]
  change of intracellular pH: no or only a minor impact
S. aureus Newman
  effect on membrane potential (DiOC2(3) red/green ratio): decreased the membrane potential, although to a much lesser extent
[4]
  binding constant, 1st order reaction of copper binding: 3.8×10^5 Lmol^−1
  binding constant, 2nd order complex with copper: 6.18 Lmol^−1
  binding constant, 3rd order complex with copper: 47.65 Lmol^−1
[5]
  concentration for complete eradication of S. aureus in biofilms: 0.6 µM
S. aureus [6]; 0.6 µM PZP-915 in the presence of 50 µM Cu
  time to achieve complete inhibition of growth: 2 h
S. aureus [6]; 24h treatment, 50 μM Cu added, consistent with bactericidal activity
  recoverable viable bacteria: no viable cells could be recovered
S. aureus [6]; 24h treatment, presence of 50 μM Zn
  mode of action (bactericidal vs bacteriostatic): bacteriostatic
S. aureus [6]; 24h treatment, standard medium, absence of Cu
  mode of action (bactericidal vs bacteriostatic): bacteriostatic
S. aureus [6]; dose-matrix, 0.6 µM PZP-915
  Cu concentration required to display similar potency: 50 µM
S. aureus [6]; dose-matrix, 10 µM PZP-915
  Cu concentration required to exert potent antibacterial properties: 1.25 µM
[7]
  IC90 at 24 h: > 40 µM
GAPDH
  GAPDH activity in cell lysates: did not alter GAPDH activity
